Measurements as given in ChEMBL document CHEMBL4270616, “Asymmetrical meta-methoxylated diarylpentanoids: Rational design, synthesis and anti-cancer evaluation in-vitro” (Eur J Med Chem, 2018).

What was measured:
[1] = test system: SW-620; experiment: Cell cycle arrest in human SW620 cells assessed as accumulation at G2/M phase at 2.5 uM after 24 hrs by propidium iodide staining based flow cytometry (reference value: 19%); assay type: functional
[2] = test system: SW-620; experiment: Induction of apoptosis in human SW620 cells assessed as late apoptotic cells at 10 uM after 24 hrs by Annexin V-FITC/propidium iodide staining based flow cytometry (reference value: 0.43%); assay type: functional
[3] = test system: SW-620; experiment: Induction of ROS generation in human SW620 cells after 12 hrs by DCFDA staining based flow cytometry; assay type: functional, cell-based
How it was run: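 SW620 cells (2×10^5/well) adhered overnight and were loaded with 10 μM DCFDA in medium for 1 h, then washed twice with PBS. Compound exposure followed at several concentrations for 12 h, with untreated and hydrogen peroxide-treated controls. Harvested cells were resuspended in PBS and DCF fluorescence read by flow cytometry at ex 488/em 525 nm.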

[4] = test system: SW-620; experiment: Induction of apoptosis in human SW620 cells assessed as necrotic cells at 2.5 uM after 48 hrs by Annexin V-FITC/propidium iodide staining based flow cytometry (reference value: 0.23%); assay type: functional
[5] = test system: HT-1080; experiment: Cytotoxicity against human HT1080 cells assessed as inhibition of cell proliferation at 20 uM after 72 hrs by MTT assay relative to control; assay type: functional; settings: HT-1080, 72 h
How it was run: (§1)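 Single-concentration screen at 20 μM with 72 h exposure in DMEM with 10% FBS, final DMSO 0.1%. Read-out was MTT (5 mg/mL, 4 h, 37°C), DMSO solubilisation and absorbance at 570 nm, expressed as percent inhibition. Lines reaching a threshold percentage went on to IC50 determination.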

[6] = test system: SW-620; experiment: Induction of apoptosis in human SW620 cells assessed as early apoptotic cells at 10 uM after 24 hrs by Annexin V-FITC/propidium iodide staining based flow cytometry (reference value: 2.35%); assay type: functional
[7] = Cytotoxicity against human EJ28 cells assessed as inhibition of cell proliferation at 20 uM after 72 hrs by MTT assay relative to control; assay type: functional; settings: EJ-28, 72 h; how it was run: as §1

**Q.** Which Activity [1] does the source give for COc1ccc(/C=C2\CCC/C(=C\c3cccc(O)c3)C2=O)cc1OC here?
**A.** 49%

**Q.** And the Activity [2]?
**A.** 7.42%

**Q.** And the Activity [3]?
**A.** Dose-dependent effect

**Q.** What about the Activity [4] of the same molecule?
**A.** 0.44%

**Q.** What about the inhibition at 20 µM [5] of the same molecule?
**A.** > 50%

**Q.** And the Activity [6]?
**A.** 42.12%

**Q.** And the inhibition at 20 µM [7]?
**A.** > 50%

**Q.** With COc1ccc(/C=C2\CCC/C(=C\c3cc(OC)c(OC)c(OC)c3)C2=O)cc1OC as the molecule, how does the Activity [1] read?
**A.** 50%

**Q.** What about the Activity [2] of the same molecule?
**A.** 12.66%

**Q.** And the Activity [3]?
**A.** Dose-dependent effect

**Q.** And the Activity [4]?
**A.** 0.55%

**Q.** What about the inhibition at 20 µM [5] of the same molecule?
**A.** > 50%

**Q.** And the Activity [6]?
**A.** 40.33%

**Q.** What about the inhibition at 20 µM [7] of the same molecule?
**A.** > 50%
